RGS4 act – potentiators or activators of RGS4; HEK293 M3R/inducible RGS4, carbachol calcium flux Fluo4; hits give low values; B-score at 10 µM; actives 0.92% (n = 310,000); AID 463111;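 active = B-score of the integrated calcium signal more than 4 SD below the library mean, with starting fluorescence not abnormally high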;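 also: negative B-score means reduced calcium response which marks RGS4 activation or potentiation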
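test system = HEK293 cells with stable M3R and inducible RGS4 | schedule = recording 10 s baseline at 1 Hz, 100 s post-agonist | technique = Fluo4-AM (2 µM) calcium-flux fluorescence, kinetic read | measure = Agonist-evoked peak-minus-minimum fluorescence over baseline, integrated ratio, B score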
MrgX1 antag – human MrgX1 receptor antagonism, primary screen. MRGX1-HEK293 calcium flux, Fluo-4, BAM8-22 antagonism; hits give low values. actives 1.3% (n = 310,000). B-score at 10 µM. Q96LB2;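 active = calcium-response B-score plate-corrected more than 3 library SD below zero, starting fluorescence within 5 deviations, no agonist response on first addition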;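 also: peak minus trough fluorescence over baseline after final BAM8-22 challenge near maximal dose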
Target sequence (Q96LB2 whole entry, looked up): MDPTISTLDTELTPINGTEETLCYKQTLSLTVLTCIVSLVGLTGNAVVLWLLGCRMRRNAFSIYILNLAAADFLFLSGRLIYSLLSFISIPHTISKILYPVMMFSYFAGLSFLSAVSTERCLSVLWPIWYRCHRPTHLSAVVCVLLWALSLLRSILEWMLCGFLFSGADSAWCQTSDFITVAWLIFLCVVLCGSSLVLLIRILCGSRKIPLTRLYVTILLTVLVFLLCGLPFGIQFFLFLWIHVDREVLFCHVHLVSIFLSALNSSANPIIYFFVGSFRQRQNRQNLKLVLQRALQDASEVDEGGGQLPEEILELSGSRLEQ
RGS4 block – inhibitors of human RGS4. P49798. HEK293 M3R/RGS4 inducible, Fluo-4 calcium flux; hits give high values; triggered by carbachol at its EC20. B-score at 10 µM. actives 0.45% (n = 310,000);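 active = B-score, a plate-corrected calcium signal, over three deviations above library mean, with baseline fluorescence within five deviations of library mean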;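 also: RGS4 expression induced by doxycycline in cells with stable M3 receptor; B-score is computed from the integrated fluorescence ratio over baseline after carbachol; higher B-score means a larger calcium signal and so more RGS4 inhibition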
Target sequence (P49798 whole entry, looked up): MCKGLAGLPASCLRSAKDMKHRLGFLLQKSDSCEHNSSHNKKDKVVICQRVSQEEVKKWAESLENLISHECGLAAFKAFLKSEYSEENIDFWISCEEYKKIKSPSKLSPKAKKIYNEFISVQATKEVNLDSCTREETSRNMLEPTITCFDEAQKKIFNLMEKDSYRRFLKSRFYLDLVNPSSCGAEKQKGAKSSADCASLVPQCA
MrgX1 allo act – human MrgX1 positive allosteric modulation, primary screen. Q96LB2. MrgX1-HEK293, Fluo-4 calcium flux, FDSS; hits give high values. B-score at 10 µM. actives 0.63% (n = 310,000). AID 588675;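 active = plate-corrected calcium response at least 3 library SD above typical, normal starting fluorescence, not activating the receptor alone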;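 also: compound read alongside a low EC10 to EC30 dose of BAM8-22 agonist; peak minus trough fluorescence over baseline measured at the second addition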
MrgX1 agonist – human MrgX1 receptor agonism, primary screen; Q96LB2; MrgX1-HEK293 cells, Fluo-4 calcium fluorescence, agonist mode; hits give high values; B-score at 10 µM; actives 0.44% (n = 310,000);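 active = calcium response B-score plate-corrected fluorescence ratio at least 3 library SD, with starting fluorescence B-score inside 5 SD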
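Test system: Stable human MrgX1 HEK293 cell line | Schedule: Overnight plating before 1 h dye loading | Read-out basis: Baseline-normalised fluorescence change ratio, B-scored | Detection: Kinetic calcium dye fluorescence, Fluo-4 NW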
MrgX1 antag conf – reconfirmed antagonist of human MrgX1 receptor signaling; shares compounds with MrgX1 antag; AID 602420; actives 19% (n = 2,300); remaining BAM8-22 calcium response % of control (hits give low values), % at 10 µM; MrgX1-HEK293, BAM8-22 calcium flux, Fluo-4; hits give low values;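 active = remaining agonist calcium response no higher than 100% minus 3 SD of agonist-only control wells, with starting fluorescence near control levels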;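 also: agonist BAM8-22 given at a near maximal EC90 to ECmax level; peak minus minimum fluorescence divided by baseline after agonist addition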
HEK293 Ca flux – counter-screen for MrgX1 antagonists: effect in parental HEK293 cells; shares compounds with MrgX1 antag; Fluo-4 calcium fluorescence, FDSS; fluorescence ratio F(max-min)/F0 at 10 µM; actives 2% (n = 4,000); AID 624111;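 active = duplicate-averaged calcium fluorescence ratio at least three times the standard deviation of buffer wells, a nonspecific response in parental cells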
HEK293 Ca counter – MrgX1 allosteric activator counter-screen hit in parental HEK293 cells. fluorescence ratio F(max-min)/F0 at 10 µM. shares compounds with MrgX1 antag. AID 624114. parental HEK293 calcium flux, Fluo-4 fluorescence ratio; hits give high values. actives 0.4% (n = 4,000);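 active = calcium fluorescence ratio, averaged over duplicates, at least 3 SD of the buffer-well ratio, meaning a nonspecific response in receptor-free cells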;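 also: untransfected parental HEK293 lacking MrgX1 used as counterscreen for MrgX1 allosteric activators; fluorescence change taken during the second addition on a kinetic imager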
HEK293 Ca cntr2 – MrgX1 activator counter-screen hit in parental HEK293 cells; shares compounds with MrgX1 antag; Fluo-4 calcium fluorescence (FDSS); hits give high values; fluorescence ratio F(max-min)/F0 at 10 µM; actives 8.7% (n = 4,000);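 active = calcium fluorescence ratio at least three times the spread of buffer wells, meaning a non-specific response in parental cells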
Active calls of the source: *; i = inactive; . = no result given. Compounds with a hit are over-represented: about 3.5% of the library has one in this group of screens.

SMILES | RGS4 act | MrgX1 antag | RGS4 block | MrgX1 allo act | MrgX1 agonist | MrgX1 antag conf | HEK293 Ca flux | HEK293 Ca counter | HEK293 Ca cntr2
Clc1ccc2[nH]c3c(c2c1)CCNC3 | i | -5.44* | i | i | i | i | i | i | i
O=P(C(Cl)Cl)(N1CCCCC1)N1CCCCC1 | i | i | i | i | i | . | . | . | .
O=C(c1ccc2c3c(cccc13)CC2)C1CCCN(Cc2ncc[nH]2)C1 (configuration not stated) | i | -4.74* | i | i | i | i | i | i | i
O=c1c2ccccc2nc(-c2ccco2)n1-c1ccc(Br)cc1 | i | i | i | i | i | . | . | . | .
CCOC(=O)C(O)(c1ccc(NC(=S)NC(=O)c2ccc(Cl)cc2Cl)c(C)c1)C(F)(F)F (configuration not stated) | i | -4.72* | i | i | i | i | i | i | i
CN1CCN(Cc2ccc3ccccc3c2)CC1 | i | i | i | i | i | . | . | . | .
CCCCCCn1c(=O)c(C(=O)Nc2c(C)n(C)n(-c3ccccc3)c2=O)c(O)c2ccccc21 | i | i | i | i | i | . | . | . | .
O=C1/C(=C\c2ccncc2)N2CCC1CC2 | i | i | i | i | i | . | . | . | .
Cn1c(=O)cc(OCCCC(=O)N2CCC3(CC2)OCCO3)c2ccccc21 | i | -9.78* | i | i | i | i | i | i | i
COC(=O)C1=C(c2ccc(S(C)(=O)=O)cc2)C[C@@H]2CC[C@H]1N2C(=O)NCCO | i | i | i | i | i | . | . | . | .
FC(F)(F)c1cccc(-n2nnnc2C2(N3CCOCC3)CCCCC2)c1 | i | -5.13* | i | i | i | i | i | i | i
O[C@@H]1CCCN2CCc3c([nH]c4ccccc34)[C@H]12 | i | i | i | i | i | . | . | . | .
COc1ccccc1-n1c(-c2ccoc2)nc2ccccc2c1=O | i | -4.73* | i | i | i | i | i | i | i
CC(C)CCn1c(=O)c(C(=O)NCc2ccc3c(c2)OCO3)c(O)c2ccccc21 | i | -7.7* | i | i | i | i | i | i | i
CC(C(=O)c1cn(C)c2ccccc12)c1ccccc1 (configuration not stated) | i | i | i | i | i | . | . | . | .
O=C1NC(=O)N(CC2CCCO2)C(=O)/C1=C/c1cccs1 (configuration not stated) | i | i | i | i | i | . | . | . | .
COC(=O)C1=C(c2ccccc2)C[C@@H]2CC[C@H]1N2C(=O)NCC1CC1 | i | -4.77* | i | i | i | i | i | i | i
CC(=O)c1cc(C(C)=O)c(C)[n+](C)c1C | i | i | i | i | i | . | . | . | .
Ic1ccccc1CN[C@@H]1C2CCN(CC2)[C@@H]1C(c1ccccc1)c1ccccc1 | . | -15.4* | . | i | i | 5.6%* | i | i | i
COc1cc(/C=C/c2nc3ccccc3c(=O)n2-c2cccc(O)c2)ccc1O | i | i | i | i | i | . | . | . | .
COc1cc(CNCCc2c[nH]c3ccccc23)cc(OC)c1 | i | i | i | i | i | . | . | . | .
Cc1ccc(NC(=O)CCNC(=O)N2C[C@H]3C[C@@H](C2)c2cccc(=O)n2C3)c(C)c1 | i | i | i | i | i | . | . | . | .
CCCCc1ccc(NC2=NCCCS2)cc1 | i | i | i | i | i | . | . | . | .
C=CCN1C(=O)NC(=O)C(Cc2ccc(OC)c(OC)c2)C1=O (configuration not stated) | i | -4.76* | i | i | i | i | i | i | i
CC(C)c1ccccc1NC1=NCCCS1 | i | i | i | i | i | . | . | . | .
SMILES | RGS4 act | MrgX1 antag | RGS4 block | MrgX1 allo act | MrgX1 agonist | MrgX1 antag conf | HEK293 Ca flux | HEK293 Ca counter | HEK293 Ca cntr2
Cc1ccc(-c2cc(-c3ccccc3)cc(-c3ccccc3)[n+]2-c2ccc(C(=O)O)cc2)cc1 | i | i | i | i | i | . | . | . | .
Cc1c(C(=O)N2CCC3(CC2)OCCO3)oc2ccc(S(=O)(=O)N3CCOCC3)cc12 | i | -4.53* | i | i | i | i | i | i | i
Cc1c(C=O)c2ccccc2n1Cc1ccccc1F | i | -11.1* | i | i | i | i | i | i | i
CCCNC(=O)N1[C@H]2CC[C@@H]1C(C(=O)OC)=C(c1cc3ccccc3s1)C2 | i | i | i | i | i | . | . | . | .
COc1ccc(N2CCN(C(CNC(=O)Oc3ccccc3)c3cccnc3)CC2)cc1 (configuration not stated) | i | -6.87* | i | i | i | i | i | i | i
COc1ccccc1CN1CCN(Cc2ccc(Cl)cc2)CC1 | i | -5.27* | i | i | i | i | i | i | i
N=C1C(c2ccccc2)=C(O)CN1Cc1ccco1 | i | -5.72* | i | i | i | i | i | i | i
CCOc1ccc(-c2cc(C)[n+](CCc3ccc(OC)c(OC)c3)c(-c3ccc(OCC)cc3)c2)cc1 | -9.93* | -13* | i | i | i | 69.8%* | i | i | i
CC(C)Nc1ccc(Nc2ccccc2)cc1 | . | -5.14* | . | i | i | i | i | i | i
Cc1cccn2c(=O)c3cc(C(=O)N4CCC5(CC4)OCCO5)n(C)c3nc12 | i | -4.7* | i | i | i | i | i | i | i

High-throughput results: PubChem BioAssay, Johns Hopkins Ion Channel Center
